Converted amounts (≈) assume the structure as drawn. The source made the active and inactive calls. No cut-off for these calls is given here.
Tests used:
[1] = Oral bioavailability in rat at 1 mg/kg; type: ADME, organism-based; conditions: in vivo
Procedure, shortened: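 Oral dosing in rats at 1 mg/kg, n = 3 animals; F (%) given as mean, SEM <20% of mean unless stated.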

[2] = Clearance in rat at 1 mg/kg, iv; type: ADME, organism-based; design: dose 1 mg/kg, route intravenous; conditions: in vivo
Rattus norvegicus [3] = assay: Memory enhancing effect in ip dosed adult rat by five trial inhibitory avoidance method; type: functional, organism-based
Rattus norvegicus [4] = assay: Volume of distribution in rat at 1 mg/kg, iv; type: ADME, organism-based; design: dose 1 mg/kg, route intravenous; conditions: in vivo
[5] = Ratio of drug level in brain to blood in mouse at 1 mg/kg, ip; type: ADME, organism-based; design: dose 1 mg/kg, route intraperitoneal
Procedure, shortened: (§1)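 Mice dosed i.p. at 1 mg/kg; brain and blood sampled 1 h after dosing, concentrations by HPLC-MS; n ≥ 3, SEM <11% of mean unless stated.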

[6] = Protein binding in monkey plasma; type: ADME, cell-free, Macaca mulatta; conditions: rhesus monkey, read-out: PPB (converted)
Rattus norvegicus [7] = assay: Memory enhancing effect in ip dosed adult rat by social recognition memory method; type: functional, organism-based
Procedure, shortened: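 Adult rat explores a juvenile 5 min, separated 2 h, re-exposed 5 min; compound or saline i.p. right after first exposure; investigation ratio (second/first time); ciproxifan 1 mg/kg standard; n ≥ 12, Dunnett's post hoc, P < 0.05; efficacious doses in mg/kg.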

Brain [8] = assay: Drug level in mouse brain at 1 mg/kg, ip; type: ADME, organism-based; design: dose 1 mg/kg, route intraperitoneal; conditions: in vivo; procedure, shortened: as §1
[9] = Half life in rat at 1 mg/kg, iv; type: ADME, organism-based; design: dose 1 mg/kg, route intravenous; conditions: in vivo
Rattus norvegicus [10] = assay: Memory enhancing effect in ip dosed rat by five trial inhibitory avoidance method at 3 mg/kg; type: functional, organism-based; design: dose 3 mg/kg
[11] = Protein binding in rat plasma; type: ADME, cell-free; conditions: read-out: PPB (converted)
[12] = Protein binding in dog plasma; type: ADME, cell-free, Canis lupus familiaris; conditions: read-out: PPB (converted)
Brain [13] = assay: Drug level in rat brain at 1 mg/kg, iv; type: ADME, organism-based; design: dose 1 mg/kg, route intravenous; conditions: in vivo
Procedure, shortened: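 Rats dosed i.v. at 1 mg/kg; brain concentration measured 1 h post-dose by HPLC-MS; n ≥ 3, SEM <11% of mean unless stated.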

[14] = Ratio of drug level in brain to blood in rat at 1 mg/kg, iv; type: ADME, organism-based; design: dose 1 mg/kg, route intravenous
Procedure, shortened: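 Rats given 1 mg/kg i.v.; brain and plasma concentrations measured 1 h after dosing by HPLC-MS, and the brain-to-plasma ratio was taken from these; n ≥ 3 animals.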

Cytochrome P450 2C9 = Cytochrome P450 2C9 (Homo sapiens, UniProt P11712); assay: Inhibition of CYP2C9 at 10 to 20 uM; type: ADME
Rattus norvegicus [15] = assay: CNS toxicity assessed as piloerection in rat at 2.8 mg/kg; type: organism-based; design: dose 2.8 mg/kg; conditions: in vivo
Rattus norvegicus [16] = assay: CNS toxicity assessed as hypoactivity in rat at 2.8 mg/kg; type: organism-based; design: dose 2.8 mg/kg; conditions: in vivo
Plasma [17] = assay: Drug level in rat plasma at 0.3 mg/kg; type: ADME, organism-based; design: dose 0.3 mg/kg; conditions: in vivo
Rattus norvegicus [18] = assay: CNS toxicity assessed as piloerection in rat at 9.4 mg/kg; type: organism-based; design: dose 9.4 mg/kg; conditions: in vivo
[19] = Bioavailability in dog; type: ADME, organism-based, Canis lupus familiaris; conditions: in vivo
[20] = target: T1, Muscarinic acetylcholine receptor M4 (Homo sapiens) (UniProt P08173); assay: Inhibition of human muscarinic M4 receptor at 10 uM
T1 sequence (whole entry): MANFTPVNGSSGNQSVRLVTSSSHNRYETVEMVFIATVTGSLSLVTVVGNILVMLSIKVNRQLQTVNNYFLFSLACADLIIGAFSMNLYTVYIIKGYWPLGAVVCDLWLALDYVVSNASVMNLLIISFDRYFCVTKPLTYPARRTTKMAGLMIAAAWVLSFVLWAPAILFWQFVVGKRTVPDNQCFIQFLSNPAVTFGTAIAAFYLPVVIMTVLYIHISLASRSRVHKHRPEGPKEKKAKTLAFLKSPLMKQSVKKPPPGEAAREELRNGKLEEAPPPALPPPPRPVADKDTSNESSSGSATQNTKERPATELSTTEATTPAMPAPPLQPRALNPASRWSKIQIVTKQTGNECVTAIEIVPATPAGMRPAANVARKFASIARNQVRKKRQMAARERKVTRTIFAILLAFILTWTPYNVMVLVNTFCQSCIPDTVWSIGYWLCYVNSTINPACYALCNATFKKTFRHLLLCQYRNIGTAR

Cytochrome P450 1A2 = target: T2, Cytochrome P450 1A2 (Homo sapiens, UniProt P05177); assay: Inhibition of CYP1A2 at 10 to 20 uM; type: ADME
T2 sequence (P05177 whole entry): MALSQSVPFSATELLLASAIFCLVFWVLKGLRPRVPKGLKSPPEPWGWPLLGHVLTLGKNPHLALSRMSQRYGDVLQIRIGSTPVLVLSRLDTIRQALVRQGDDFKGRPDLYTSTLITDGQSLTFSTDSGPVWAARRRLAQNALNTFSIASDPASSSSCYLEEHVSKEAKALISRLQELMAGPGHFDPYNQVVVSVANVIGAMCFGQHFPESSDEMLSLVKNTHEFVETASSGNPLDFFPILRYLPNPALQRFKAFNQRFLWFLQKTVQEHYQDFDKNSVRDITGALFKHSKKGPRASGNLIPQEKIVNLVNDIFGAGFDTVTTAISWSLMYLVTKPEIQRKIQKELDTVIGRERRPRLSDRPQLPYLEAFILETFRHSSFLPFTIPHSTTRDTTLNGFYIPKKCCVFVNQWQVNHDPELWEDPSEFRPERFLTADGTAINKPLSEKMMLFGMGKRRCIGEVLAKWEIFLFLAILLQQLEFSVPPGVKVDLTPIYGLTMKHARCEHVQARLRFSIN

Cytochrome P450 2E1 = Cytochrome P450 2E1 (Homo sapiens, UniProt P05181); assay: Inhibition of CYP2E1 at 10 to 20 uM; type: ADME
Rattus norvegicus [21] = assay: CNS toxicity assessed as hypoactivity in rat at 9.4 mg/kg; type: organism-based; design: dose 9.4 mg/kg; conditions: in vivo
[22] = target: T3, Adenosine receptor A3 (Homo sapiens) (UniProt P0DMS8); assay: Inhibition of human adenosine A3 receptor at 10 uM
T3 sequence (whole entry): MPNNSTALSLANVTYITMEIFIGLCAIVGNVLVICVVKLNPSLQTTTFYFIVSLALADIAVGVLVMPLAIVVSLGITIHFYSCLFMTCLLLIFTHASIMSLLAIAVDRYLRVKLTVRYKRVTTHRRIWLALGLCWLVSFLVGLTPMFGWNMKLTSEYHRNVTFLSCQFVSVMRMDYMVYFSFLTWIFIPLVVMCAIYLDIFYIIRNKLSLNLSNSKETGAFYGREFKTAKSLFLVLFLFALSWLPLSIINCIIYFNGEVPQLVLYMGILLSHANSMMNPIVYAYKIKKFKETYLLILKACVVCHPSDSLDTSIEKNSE

Cytochrome P450 2C19 = Cytochrome P450 2C19 (Homo sapiens, UniProt P33261); assay: Inhibition of CYP2C19 at 10 to 20 uM; type: ADME
[23] = Photostability of the UV light irradiated compound; type: ADME
L-type calcium channel = L-type calcium channel (Homo sapiens, UniProt O60840+Q01668+Q13698+Q13936); assay: Inhibition of human L-type calcium channel at 10 uM
Cytochrome P450 2A6 = target: T4, Cytochrome P450 2A6 (Homo sapiens, UniProt P11509); assay: Inhibition of CYP2A6 at 10 to 20 uM; type: ADME
T4 sequence (P11509 whole entry): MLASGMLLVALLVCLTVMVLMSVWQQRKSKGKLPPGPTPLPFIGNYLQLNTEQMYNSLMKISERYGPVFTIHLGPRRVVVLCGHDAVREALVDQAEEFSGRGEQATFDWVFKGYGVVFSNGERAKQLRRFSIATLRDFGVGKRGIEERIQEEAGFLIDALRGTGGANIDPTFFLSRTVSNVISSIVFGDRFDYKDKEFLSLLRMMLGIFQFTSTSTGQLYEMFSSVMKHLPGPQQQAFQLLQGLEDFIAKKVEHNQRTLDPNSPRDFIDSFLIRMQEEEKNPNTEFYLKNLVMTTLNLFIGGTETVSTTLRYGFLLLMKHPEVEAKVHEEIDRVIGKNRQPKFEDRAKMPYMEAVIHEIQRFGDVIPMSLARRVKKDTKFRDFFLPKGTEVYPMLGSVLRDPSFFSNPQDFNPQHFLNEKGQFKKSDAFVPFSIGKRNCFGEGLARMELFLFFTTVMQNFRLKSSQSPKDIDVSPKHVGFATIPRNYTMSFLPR

Cytochrome P450 2D6 = Cytochrome P450 2D6 (Homo sapiens, UniProt P10635); assay: Inhibition of CYP2D6 at 10 to 20 uM; type: ADME
Cytochrome P450 3A4 = Cytochrome P450 3A4 (Homo sapiens, UniProt P08684); assay: Inhibition of CYP3A4 at 10 to 20 uM; type: ADME
[24] = Solubility in water at pH 7; type: physicochemical
Homo sapiens = organism: Homo sapiens; assay: Inhibition of human sigma receptor at 10 uM
Plasma [25] = assay: Drug level in rat plasma at 0.1 mg/kg; type: ADME, organism-based; design: dose 0.1 mg/kg; conditions: in vivo

Cytochrome P450 2E1, sequence (P05181 whole entry): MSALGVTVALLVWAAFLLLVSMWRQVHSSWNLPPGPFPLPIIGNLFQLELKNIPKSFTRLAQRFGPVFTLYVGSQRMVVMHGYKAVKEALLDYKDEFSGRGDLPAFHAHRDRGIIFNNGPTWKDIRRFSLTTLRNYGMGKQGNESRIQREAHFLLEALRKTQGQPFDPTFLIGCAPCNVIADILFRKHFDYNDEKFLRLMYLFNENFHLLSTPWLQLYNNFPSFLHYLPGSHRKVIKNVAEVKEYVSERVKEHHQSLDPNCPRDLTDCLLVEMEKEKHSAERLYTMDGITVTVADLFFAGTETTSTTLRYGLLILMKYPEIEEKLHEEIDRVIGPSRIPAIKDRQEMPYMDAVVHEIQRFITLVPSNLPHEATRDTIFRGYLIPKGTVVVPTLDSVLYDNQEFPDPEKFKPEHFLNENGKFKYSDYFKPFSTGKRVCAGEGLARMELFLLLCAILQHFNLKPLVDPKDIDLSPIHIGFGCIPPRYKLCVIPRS
Cytochrome P450 3A4, sequence (P08684 whole entry): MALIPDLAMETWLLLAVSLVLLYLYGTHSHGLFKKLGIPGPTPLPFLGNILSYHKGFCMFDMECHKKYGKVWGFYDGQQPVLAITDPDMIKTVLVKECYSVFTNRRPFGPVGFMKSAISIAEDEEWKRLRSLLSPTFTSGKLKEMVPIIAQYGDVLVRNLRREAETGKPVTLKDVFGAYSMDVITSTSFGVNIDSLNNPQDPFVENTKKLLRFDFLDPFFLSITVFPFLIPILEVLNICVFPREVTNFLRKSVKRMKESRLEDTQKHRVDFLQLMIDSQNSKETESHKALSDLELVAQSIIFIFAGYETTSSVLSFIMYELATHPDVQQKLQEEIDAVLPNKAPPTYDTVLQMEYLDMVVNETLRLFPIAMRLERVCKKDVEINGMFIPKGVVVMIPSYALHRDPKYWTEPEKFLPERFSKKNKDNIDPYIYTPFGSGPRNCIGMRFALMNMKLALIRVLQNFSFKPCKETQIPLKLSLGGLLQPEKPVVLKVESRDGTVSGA
Cytochrome P450 2C9, sequence (P11712 whole entry): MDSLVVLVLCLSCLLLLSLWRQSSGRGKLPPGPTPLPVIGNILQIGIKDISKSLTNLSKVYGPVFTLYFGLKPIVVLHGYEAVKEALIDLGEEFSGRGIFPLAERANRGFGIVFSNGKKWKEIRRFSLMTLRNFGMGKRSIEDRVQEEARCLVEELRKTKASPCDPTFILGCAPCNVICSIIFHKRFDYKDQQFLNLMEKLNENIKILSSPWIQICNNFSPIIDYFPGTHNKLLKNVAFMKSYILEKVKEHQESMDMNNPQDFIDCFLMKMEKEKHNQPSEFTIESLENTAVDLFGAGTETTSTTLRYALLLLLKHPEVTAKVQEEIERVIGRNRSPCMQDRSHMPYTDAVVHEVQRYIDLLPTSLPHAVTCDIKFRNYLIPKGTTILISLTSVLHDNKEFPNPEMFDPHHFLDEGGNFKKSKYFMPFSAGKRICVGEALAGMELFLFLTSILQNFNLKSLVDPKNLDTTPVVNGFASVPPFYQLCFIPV
Cytochrome P450 2D6, sequence (P10635 whole entry): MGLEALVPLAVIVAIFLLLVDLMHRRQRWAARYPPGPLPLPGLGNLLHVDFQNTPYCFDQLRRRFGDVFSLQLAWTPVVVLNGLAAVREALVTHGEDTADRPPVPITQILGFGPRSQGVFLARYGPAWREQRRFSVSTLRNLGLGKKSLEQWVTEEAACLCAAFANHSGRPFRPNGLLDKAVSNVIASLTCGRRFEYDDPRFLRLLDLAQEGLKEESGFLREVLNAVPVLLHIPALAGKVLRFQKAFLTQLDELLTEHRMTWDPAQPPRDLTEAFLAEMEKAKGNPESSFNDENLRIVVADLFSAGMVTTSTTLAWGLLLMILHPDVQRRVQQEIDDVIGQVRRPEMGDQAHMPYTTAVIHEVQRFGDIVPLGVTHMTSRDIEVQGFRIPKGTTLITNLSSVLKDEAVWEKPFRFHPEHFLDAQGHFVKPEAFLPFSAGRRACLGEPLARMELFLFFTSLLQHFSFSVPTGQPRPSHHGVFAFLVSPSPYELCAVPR
Cytochrome P450 2C19, sequence (P33261 whole entry): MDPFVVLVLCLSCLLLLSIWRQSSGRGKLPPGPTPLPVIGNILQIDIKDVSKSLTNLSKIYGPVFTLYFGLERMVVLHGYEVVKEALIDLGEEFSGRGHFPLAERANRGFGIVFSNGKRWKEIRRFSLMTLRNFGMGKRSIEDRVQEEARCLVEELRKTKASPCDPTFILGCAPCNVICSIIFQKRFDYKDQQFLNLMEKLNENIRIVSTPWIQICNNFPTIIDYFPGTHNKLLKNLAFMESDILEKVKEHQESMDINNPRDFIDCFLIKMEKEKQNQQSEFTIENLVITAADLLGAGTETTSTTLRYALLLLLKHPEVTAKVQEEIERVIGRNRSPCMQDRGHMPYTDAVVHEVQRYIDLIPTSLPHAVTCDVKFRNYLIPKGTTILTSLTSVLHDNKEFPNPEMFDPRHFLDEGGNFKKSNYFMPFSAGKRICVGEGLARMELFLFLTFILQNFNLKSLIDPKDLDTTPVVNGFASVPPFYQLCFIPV

SMILES	bioavailability [1] [%]	clearance [2] [mL/min/kg]	Activity (Rattus norvegicus [3])	Vbeta (Rattus norvegicus [4]) [L/kg]	Kp [5]	fraction unbound [6]	Activity (Rattus norvegicus [7])	Drug uptake (Brain [8]) [ng/g]	half-life [9] [h]	Activity (Rattus norvegicus [10])	fraction unbound [11]	fraction unbound [12]	Drug uptake (Brain [13]) [ng/g]	Kp [14]	other results
CCOc1ccc(-n2ncc(-c3ccc4cc(CCN5CCC[C@H]5C)ccc4n3)c2C)nn1	70	8.83	Active	7.4	42	0.21	Active	3242	8.3	Active	0.11	–	–	–	–
Cc1c(-c2ccc3cc(CCN4CCC[C@H]4C)ccc3n2)cnn1-c1ccccn1	75	19.7	–	4.1	23	–	–	1659	2.4	–	–	–	–	–	–
O=C(c1ccc(OCCCc2c[nH]cn2)cc1)C1CC1	–	–	–	–	–	–	Active	–	–	–	–	–	–	–	–
C[C@@H]1CCCN1CCc1cc2cc(-c3ccc(C#N)cc3)ccc2o1	–	25	–	11.6	–	0.06	–	1728	–	–	0.06	0.09	3082	–	–
Cc1nc2ncccc2cc1-c1ccc2cc(CCN3CCC[C@H]3C)ccc2n1	30	42.3	–	9.2	–	0.5	Active	–	2	–	0.39	0.57	50	0.4	–
Cc1cc2ncc(-c3ccc4cc(CCN5CCC[C@H]5C)ccc4n3)c(C)n2n1	90	14	Active	6.3	1.5	0.45	Active	174	5.3	Active	0.3	0.4	440	1.6	Activity (Cytochrome P450 2C9): Not Active; Activity (Rattus norvegicus [15]): Non-toxic; Activity (Rattus norvegicus [16]): Non-toxic; Cp (Plasma [17]): 19.2 ng/mL; Activity (Rattus norvegicus [18]): Toxic; bioavailability [19]: 72%; inhibition [20]: 74%; Activity (Cytochrome P450 1A2): Not Active; Activity (Cytochrome P450 2E1): Not Active; Activity (Rattus norvegicus [21]): Toxic; inhibition [22]: 69%; Activity (Cytochrome P450 2C19): Not Active; Activity [23]: Not Active; inhibition at 10 µM (L-type calcium channel): 63%; Activity (Cytochrome P450 2A6): Not Active; Activity (Cytochrome P450 2D6): Not Active; Activity (Cytochrome P450 3A4): Not Active; solubility [24]: 8.7 mg/mL (≈ 22.6 mM); inhibition (Homo sapiens): 96%
Cc1nc(N2CCCC2)ncc1-c1ccc2cc(CCN3CCC[C@H]3C)ccc2n1	98	24.2	–	8.5	16	–	Active	718	4	–	–	–	–	–	–
Cc1nn(C)cc1-c1ccc2cc(CCN3CCC[C@H]3C)ccc2n1	58	61.7	Active	9	–	0.5	Active	–	1.7	Active	0.38	0.42	425	1.8	Activity (Cytochrome P450 2C9): Not Active; Activity (Rattus norvegicus [16]): Non-toxic; bioavailability [19]: 77%; Activity (Cytochrome P450 1A2): Not Active; Activity (Cytochrome P450 2E1): Not Active; Activity (Rattus norvegicus [21]): Toxic; Activity (Cytochrome P450 2C19): Not Active; Activity [23]: Not Active; Cp (Plasma [25]): 2.5 ng/mL; Activity (Cytochrome P450 2A6): Not Active; Activity (Cytochrome P450 2D6): Not Active; Activity (Cytochrome P450 3A4): Not Active; solubility [24]: 21 mg/mL (≈ 62.8 mM); inhibition (Homo sapiens): 86%
